Laboratory results as given in article PMC5148661 (ACS infectious diseases, 2016).

What was measured:
P. cynomolgi DHODH = P. cynomolgi DHODH (Plasmodium cynomolgi, UniProt K6UE05); test: DHODH inhibition, DCIP-based assay; format: biochemical
[1] = metabolic stability in liver microsomes; format: in vitro ADME; conditions: human
[2] = metabolic stability in liver microsomes; format: in vitro ADME; conditions: rat
[3] = cytotoxicity against a human cell line; format: cell-based; conditions: human, HepG2 cells
Human HepG2 cells = test: cytotoxicity against a human cell line; format: cell-based
[4] = tested on: P. falciparum field isolates; test: P. falciparum clinical isolates; format: cell-based; conditions: Plasmodium falciparum, 72 h, read-out: unbound EC50
[5] = P. falciparum SCID mouse efficacy model; format: in vivo; conditions: NOD-scid IL-2Rγnull (NSG), mouse, blood, oral
[6] = tested on: P. falciparum Pf3D7^0087/N9; test: P. falciparum SCID mouse efficacy model; format: in vivo
Caco-2 cell monolayers = test: Caco-2 cell permeability; format: in vitro ADME; conditions: both directions
CYP2D6 = CYP2D6 (Homo sapiens, UniProt P10635); test: reversible cytochrome P450 inhibition; format: in vitro ADME
Sequence of CYP2D6 (P10635 whole entry, canonical isoform): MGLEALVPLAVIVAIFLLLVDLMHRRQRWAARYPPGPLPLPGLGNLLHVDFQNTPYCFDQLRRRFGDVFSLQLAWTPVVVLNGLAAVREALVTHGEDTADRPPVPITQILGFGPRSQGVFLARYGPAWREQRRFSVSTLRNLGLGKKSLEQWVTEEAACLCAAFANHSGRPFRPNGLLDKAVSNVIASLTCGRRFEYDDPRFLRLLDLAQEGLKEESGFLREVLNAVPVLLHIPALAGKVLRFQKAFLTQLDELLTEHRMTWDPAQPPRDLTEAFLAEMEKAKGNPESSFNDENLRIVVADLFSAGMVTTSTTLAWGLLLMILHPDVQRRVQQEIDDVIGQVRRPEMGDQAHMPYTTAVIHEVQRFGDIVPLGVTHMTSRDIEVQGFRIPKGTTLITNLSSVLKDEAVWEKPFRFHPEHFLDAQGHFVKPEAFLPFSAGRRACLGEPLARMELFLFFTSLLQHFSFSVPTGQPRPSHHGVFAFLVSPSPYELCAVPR
Method in brief: (§1)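 Reversible inhibition of human CYP isoforms tested with isoform-specific probe substrates. Time-dependent (mechanism-based) inhibition was also assessed.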

CYP isoforms = test: cytochrome P450 inhibition, other isoforms and time-dependent inhibition; format: in vitro ADME; conditions: 20 μM
Method in brief: as §1

[7] = human pharmacokinetic and dose predictions
Method in brief: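 Human PK was predicted by PBPK modelling from human liver microsome clearance. Allometric scaling of unbound clearance after IV dosing in mouse, rat and dog served as a comparison. Half-life was derived from predicted clearance and Vss. A plasma profile was simulated for a single 200 mg oral dose in the fasted state.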

Ca_1.2 channel = Ca_1.2 channel (Homo sapiens, UniProt Q13936); test: Ca_1.2 channel assay; format: cell-based
Sequence of Ca_1.2 channel (Q13936 whole entry): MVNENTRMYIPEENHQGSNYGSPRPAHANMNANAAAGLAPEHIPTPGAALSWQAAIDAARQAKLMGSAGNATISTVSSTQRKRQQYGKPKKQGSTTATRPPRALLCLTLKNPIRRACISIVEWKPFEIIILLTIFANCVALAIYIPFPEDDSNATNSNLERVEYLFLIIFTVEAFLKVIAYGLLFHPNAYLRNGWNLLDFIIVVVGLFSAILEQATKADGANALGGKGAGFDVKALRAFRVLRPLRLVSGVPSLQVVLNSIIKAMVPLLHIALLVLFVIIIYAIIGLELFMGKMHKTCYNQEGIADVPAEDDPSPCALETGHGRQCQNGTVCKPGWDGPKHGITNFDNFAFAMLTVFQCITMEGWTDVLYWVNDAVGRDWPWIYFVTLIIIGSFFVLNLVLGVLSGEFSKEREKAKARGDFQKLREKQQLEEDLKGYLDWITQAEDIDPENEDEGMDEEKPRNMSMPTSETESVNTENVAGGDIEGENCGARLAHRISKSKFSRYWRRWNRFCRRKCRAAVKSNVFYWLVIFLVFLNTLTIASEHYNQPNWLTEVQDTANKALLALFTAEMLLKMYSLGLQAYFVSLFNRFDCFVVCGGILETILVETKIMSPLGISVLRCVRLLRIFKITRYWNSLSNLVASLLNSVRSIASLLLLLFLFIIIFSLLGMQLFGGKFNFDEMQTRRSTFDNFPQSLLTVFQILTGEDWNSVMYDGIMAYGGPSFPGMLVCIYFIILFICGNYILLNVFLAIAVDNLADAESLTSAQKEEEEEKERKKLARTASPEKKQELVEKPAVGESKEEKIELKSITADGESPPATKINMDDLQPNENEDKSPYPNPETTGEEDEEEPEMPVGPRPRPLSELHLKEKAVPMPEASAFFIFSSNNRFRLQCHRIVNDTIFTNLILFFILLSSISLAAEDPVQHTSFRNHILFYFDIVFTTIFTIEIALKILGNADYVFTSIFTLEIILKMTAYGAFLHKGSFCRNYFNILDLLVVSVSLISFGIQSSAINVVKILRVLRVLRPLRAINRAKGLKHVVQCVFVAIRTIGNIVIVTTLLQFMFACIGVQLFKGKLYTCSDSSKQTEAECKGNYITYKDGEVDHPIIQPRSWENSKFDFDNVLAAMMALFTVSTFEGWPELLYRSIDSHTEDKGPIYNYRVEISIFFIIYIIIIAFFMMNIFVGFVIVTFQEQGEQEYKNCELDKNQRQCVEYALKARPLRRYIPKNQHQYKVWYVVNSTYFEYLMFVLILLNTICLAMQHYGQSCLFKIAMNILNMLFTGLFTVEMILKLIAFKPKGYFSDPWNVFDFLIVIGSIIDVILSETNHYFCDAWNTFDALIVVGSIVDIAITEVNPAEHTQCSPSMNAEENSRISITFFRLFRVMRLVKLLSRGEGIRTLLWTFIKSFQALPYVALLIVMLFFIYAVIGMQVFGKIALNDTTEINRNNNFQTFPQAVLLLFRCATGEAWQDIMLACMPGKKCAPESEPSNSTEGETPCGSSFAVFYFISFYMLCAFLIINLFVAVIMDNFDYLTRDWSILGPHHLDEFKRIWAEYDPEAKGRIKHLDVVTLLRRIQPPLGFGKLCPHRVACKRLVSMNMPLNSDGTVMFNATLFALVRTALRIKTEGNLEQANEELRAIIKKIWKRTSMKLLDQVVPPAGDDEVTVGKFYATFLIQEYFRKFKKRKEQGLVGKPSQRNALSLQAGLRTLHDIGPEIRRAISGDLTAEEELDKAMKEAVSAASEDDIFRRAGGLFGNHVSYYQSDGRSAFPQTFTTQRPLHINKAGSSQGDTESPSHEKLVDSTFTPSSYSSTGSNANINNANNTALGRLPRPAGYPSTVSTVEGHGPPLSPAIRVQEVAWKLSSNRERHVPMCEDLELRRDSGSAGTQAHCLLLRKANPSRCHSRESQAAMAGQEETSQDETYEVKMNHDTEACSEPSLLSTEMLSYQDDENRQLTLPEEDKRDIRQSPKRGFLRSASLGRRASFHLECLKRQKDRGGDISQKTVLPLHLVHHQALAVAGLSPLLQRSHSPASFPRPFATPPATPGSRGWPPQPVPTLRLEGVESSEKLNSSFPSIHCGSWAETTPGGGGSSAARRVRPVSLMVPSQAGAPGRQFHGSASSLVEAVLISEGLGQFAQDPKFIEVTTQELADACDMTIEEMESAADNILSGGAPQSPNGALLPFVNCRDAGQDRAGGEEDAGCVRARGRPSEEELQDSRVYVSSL
Sequence of Ca_1.2 channel (Q08289 whole entry, further chain): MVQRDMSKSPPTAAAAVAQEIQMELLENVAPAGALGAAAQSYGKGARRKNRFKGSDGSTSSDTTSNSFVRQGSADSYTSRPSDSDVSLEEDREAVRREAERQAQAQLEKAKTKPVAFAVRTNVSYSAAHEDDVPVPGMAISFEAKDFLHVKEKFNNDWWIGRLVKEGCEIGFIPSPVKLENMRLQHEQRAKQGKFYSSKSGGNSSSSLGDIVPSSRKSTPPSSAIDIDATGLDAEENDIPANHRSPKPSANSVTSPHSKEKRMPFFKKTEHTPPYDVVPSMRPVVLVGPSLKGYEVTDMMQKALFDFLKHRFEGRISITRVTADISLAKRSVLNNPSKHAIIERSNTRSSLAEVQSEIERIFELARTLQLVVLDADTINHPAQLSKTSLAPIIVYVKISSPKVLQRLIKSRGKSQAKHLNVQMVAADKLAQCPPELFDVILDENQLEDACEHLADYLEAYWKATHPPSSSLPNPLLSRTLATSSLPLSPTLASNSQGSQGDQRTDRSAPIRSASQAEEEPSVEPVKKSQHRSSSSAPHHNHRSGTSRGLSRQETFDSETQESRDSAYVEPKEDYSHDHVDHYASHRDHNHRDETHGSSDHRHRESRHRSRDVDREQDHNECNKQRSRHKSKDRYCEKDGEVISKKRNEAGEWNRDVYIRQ
Sequence of Ca_1.2 channel (P54289 25-956, further chain): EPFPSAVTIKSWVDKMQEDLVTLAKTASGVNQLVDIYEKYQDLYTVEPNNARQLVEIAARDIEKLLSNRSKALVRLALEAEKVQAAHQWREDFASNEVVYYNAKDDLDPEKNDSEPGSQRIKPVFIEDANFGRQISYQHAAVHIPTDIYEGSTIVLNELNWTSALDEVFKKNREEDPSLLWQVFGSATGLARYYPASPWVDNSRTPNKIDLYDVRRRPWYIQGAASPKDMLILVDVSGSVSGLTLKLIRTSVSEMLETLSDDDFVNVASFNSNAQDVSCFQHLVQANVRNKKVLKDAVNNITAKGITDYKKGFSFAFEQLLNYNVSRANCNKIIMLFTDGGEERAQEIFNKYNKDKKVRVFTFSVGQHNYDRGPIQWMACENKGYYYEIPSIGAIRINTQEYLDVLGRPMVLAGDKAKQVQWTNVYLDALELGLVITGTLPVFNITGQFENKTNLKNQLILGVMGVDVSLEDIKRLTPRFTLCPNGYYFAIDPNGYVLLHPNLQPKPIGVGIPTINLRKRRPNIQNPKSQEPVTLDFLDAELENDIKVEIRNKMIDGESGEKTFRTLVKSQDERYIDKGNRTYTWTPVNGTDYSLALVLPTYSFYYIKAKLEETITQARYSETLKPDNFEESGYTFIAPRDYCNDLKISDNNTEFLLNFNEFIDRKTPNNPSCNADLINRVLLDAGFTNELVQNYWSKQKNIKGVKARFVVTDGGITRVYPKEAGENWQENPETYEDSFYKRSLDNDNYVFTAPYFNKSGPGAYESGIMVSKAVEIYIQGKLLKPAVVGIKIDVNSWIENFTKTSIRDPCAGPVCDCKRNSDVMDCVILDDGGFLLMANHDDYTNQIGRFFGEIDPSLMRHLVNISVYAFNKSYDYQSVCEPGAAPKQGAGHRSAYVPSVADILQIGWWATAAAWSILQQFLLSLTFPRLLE
Sequence of Ca_1.2 channel (P54289 957-1103, further chain): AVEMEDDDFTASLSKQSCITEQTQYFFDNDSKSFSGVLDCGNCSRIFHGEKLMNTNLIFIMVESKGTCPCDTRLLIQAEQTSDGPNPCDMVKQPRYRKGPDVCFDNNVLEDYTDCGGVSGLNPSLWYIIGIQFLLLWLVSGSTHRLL
Method in brief: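 Channel activity measured by IonWorks automated patch-clamp electrophysiology at a contract lab.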

[8] = tested on: set of 100 human channels and enzymes; test: CEREP diversity panel; conditions: 10 μM ([…])
[9] = rat 7-day exploratory toxicity study; format: in vivo; conditions: rat 7-day exploratory toxicity study (data not shown)

Sequence of P. cynomolgi DHODH (K6UE05 1-385): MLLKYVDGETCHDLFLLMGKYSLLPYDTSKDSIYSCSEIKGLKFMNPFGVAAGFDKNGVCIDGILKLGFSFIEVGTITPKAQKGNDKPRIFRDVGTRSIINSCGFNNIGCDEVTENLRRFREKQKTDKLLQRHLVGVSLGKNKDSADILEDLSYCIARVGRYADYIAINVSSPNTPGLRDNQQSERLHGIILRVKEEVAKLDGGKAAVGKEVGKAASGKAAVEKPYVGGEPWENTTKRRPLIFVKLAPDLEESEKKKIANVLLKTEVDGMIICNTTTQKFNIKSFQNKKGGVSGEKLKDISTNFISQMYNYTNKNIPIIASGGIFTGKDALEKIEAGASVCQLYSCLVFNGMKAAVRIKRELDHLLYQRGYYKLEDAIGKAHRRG

SMILES: Cc1cc(Nc2ccc(C(F)(F)F)nc2)n2nc(C(C)(F)F)nc2n1 [DSM421, 2-(1,1-Difluoroethyl)-5-methyl-N-(6-(trifluoromethyl)pyridin-3-yl)-[1,2,4]triazolo[1,5-a]pyrimidin-7-amine]
- IC50 (P. cynomolgi DHODH): 12 nM
- microsomal CLint at 1 μM [1]: < 7 µL/min/mg
- microsomal CLint at 1 μM [2]: < 7 µL/min/mg
- EC50 [3]: > 50 µM
- selectivity window HepG2 over activity against P. falciparum (Human HepG2 cells): 600-5000 fold
- EC50 [4]: 12 nM
- AUC(0-t) ([5]; 2.6 mg/kg/day): 12900 ng·h/mL
- AUC(0-t) ([5]; 5 mg/kg/day): 30800 ng·h/mL
- tolerability ([6]; SCID mice, oral QD 4 days): well tolerated and no adverse reactions were noted
- Cav at ED90 ([6]; blood): 0.53 µg/mL
- Cmin at 5 mg/kg/day ([6]; blood): 0.33 µg/mL
- Cmin at ED90 ([6]; blood): 0.1 µg/mL
- ED90 24 h after the last dose ([6]; oral QD for 4 days): 2.6 mg/kg/day
- dose giving maximum parasite killing ([6]; oral QD for 4 days): ≥ 5 mg/kg/day
- permeability across Caco-2 cell monolayers (Caco-2 cell monolayers): high in both directions with no evidence for significant efflux
- inhibition at 20 µM (CYP2D6): 45%
- inhibition of the other CYP isoforms (CYP isoforms): no measurable inhibition
- predicted unbound human clearance ([7]; allometric scaling of mice, rats and dogs IV unbound clearance): 2.2 mL/min/kg
- estimated human half-life ([7]; human): ~ 78 h
- half-life ([7]; human, plasma, estimated human half-life): 3.25 days
- activity on Ca_1.2 channel (Ca_1.2 channel): no activity
- inhibition in CEREP diversity panel [8]: no significant inhibition
- tolerability [9]: well tolerated
